Consider four molecules from ChEMBL document CHEMBL3228013 (J Med Chem, 1979).

One data set deals with L1210. The data set is described as follows: Antitumor activity against mouse L1210 cells allografted in mouse at 500 mg/kg, ip began on day 1 halved compound dose ended at […], ip measured on day 30. It counts as functional, organism-based. In outline:
(§1)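 Female or male mice bearing L1210 lymphoid leukemia were tested under the NCI standard protocol. Dosing was ip, day 1 only, in aqueous Tween-80, at halved doses starting at 500 mg/kg and generally ending at 62.5 mg/kg. Mean survival time was assessed on day 30, and T/C ≥125% was taken as active.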

Data set [1] is described as follows: Half life of the compound in 1:4 D2O:[…] containing at 1 x 10^-3 M NaOD at 5 x 10^-2 M by UV-spectroscopy. It counts as physicochemical. The conditions noted are these: 1:4 D2O:Me2SO-d2 with NaOD.
Another data set deals with Mus musculus. The data set can be described thus: Toxicity in mouse allografted with mouse L1210 cells at 500 mg/kg, ip. More on the design: dose 500 mg/kg, route intraperitoneal. It counts as organism-based. The conditions noted are these: in vivo. In outline:
as §1

The subject of another data set is KB. The data set can be described thus: Cytotoxicity against human KB cells. It counts as functional, cell-based.
Data set [2] can be described thus: Half life of the compound in 1:1 H2O:ethylalcohol containing 8.33 x 10^-3 M NaOH at 8.3 x 10^-5 M by UV-spectroscopy. Format: physicochemical. The conditions noted are these: 1:1 water:ethanol with NaOH.
The nature of data set [3]: Drug metabolism assessed as wheat germ orthophosphoric monoester phosphohydrolase-mediated hydrolysis at 1.5 mM by UV spectroscopy. Format: ADME. The conditions noted are these: triticum aestivum, 1500 µM. The procedure, abridged: (§2)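 Wheat germ orthophosphoric monoester phosphohydrolase (2.1 units/mg toward 2-carboxyphenyl phosphate) was used. Compound at 1.5 mM was incubated in 0.15 M NaOAc pH 5.0 with glycerin at about 25–26 °C for 2 h, against a reference cell without enzyme, with UV monitoring at 290 nm. 2-Carboxyphenyl phosphate was then added to check remaining enzyme activity.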

Data set [4] is described as follows: Half life of the compound in 1:1 H2O:ethylalcohol containing 2.08 x 10^-3 M NaOH at 8.3 x 10^-5 M by UV-spectroscopy. Format: physicochemical. The settings on record: 1:1 water:ethanol with NaOH.
Data set [5] can be described thus: Half life of the compound in 1:1 H2O:ethylalcohol containing 5 x 10^-3 M NaOH at 8.3 x 10^-5 M by UV-spectroscopy. It counts as physicochemical. The conditions noted are these: 1:1 water:ethanol with NaOH.
Data set [6] is described as follows: Half life of the compound in 1:1 H2O:ethylalcohol containing 3.33 x 10^-3 M NaOH at 8.3 x 10^-5 M by UV-spectroscopy. It counts as physicochemical. The conditions noted are these: 1:1 water:ethanol with NaOH.
Data set [7] in a line: Toxicity in ip dosed mouse allografted with mouse L1210 cells. Format: organism-based. The settings on record: in vivo. The procedure, abridged: as §1
A short description of data set [8]: Half life of the compound in 1:1 H2O:ethylalcohol containing 6.66 x 10^-3 M NaOH at 8.3 x 10^-5 M by UV-spectroscopy. Format: physicochemical. The conditions noted are these: 1:1 water:ethanol with NaOH.
Data set [9] can be described thus: Inhibition of wheat germ orthophosphoric monoester phosphohydrolase using 2-carboxyphenyl phosphate as substrate at 1.5 mM after 2 hrs by UV spectroscopy. The settings on record: triticum aestivum, 1500 µM. In outline: as §2

Calls of active or inactive are those of the source. The rule behind the calls is not given here.

The term half-life denotes the time in which the quantity being followed falls by half. Regarding `Cc1ccc(NP(=O)(Oc2c(F)c(F)c(F)c(F)c2F)N(CCCl)CCCl)cc1` (configuration not stated), the result in the data set with L1210 and in the data set with KB was inactive. This molecule also showed a half-life at 50000 µM in data set [1] of 6.53 min. Further, the Activity entry in the data set with Mus musculus was “Non-toxic”.
Regarding `CCOc1ccc(NP(=O)(Oc2c(F)c(F)c(F)c(F)c2F)N(CCCl)CCCl)cc1` (configuration not stated), the result in the data set on L1210 and in the data set with KB was inactive. Further, in [1], the half-life at 50000 µM was 8.17 min. Moreover, the Activity result in the data set on Mus musculus is “Non-toxic”.
Take `O=P(Nc1ccccc1)(Oc1c(F)c(F)c(F)c(F)c1F)N(CCCl)CCCl` (configuration not stated): the result in the data set on L1210 and in the data set on KB was inactive. Further, in data set [1], the half-life at 50000 µM was 5.3 min. In the data set on Mus musculus, the Activity result is “Non-toxic”.
Consider `NP(=O)(Oc1c(F)c(F)c(F)c(F)c1F)N(CCCl)CCCl` (configuration not stated), for which the outcome in the data set with L1210 and in the data set with KB was inactive. In addition, the half-life at 83 µM was 0.6 min in data set [2]; 2 min in [4]; 0.867 min in data set [5]; 1.33 min in [6]; 0.717 min in data set [8]. Further, the Stability entry in [3] is “Stable”. The MTD in data set [7] was 31.2 mg/kg. Besides, in data set [9], the “inhibition (INH)” value is on record as “Not Active”.
